In the library only some 1.9% were active in any assay of this set; here they are far more common.
LEDGF integ inh: blocks HIV-1 LEDGF/p75-dependent DNA integration. AID 743269. 370,000 compounds, 0.64% hits. TR-FRET IN-LEDGF/p75 DNA integration, Eu/Cy5. inhibition, % at 3.7 µM;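 active = inhibition above the screen-wide mean plus 3 SD, cut at about 13% in these data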;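 also: signal is the Cy5 over europium emission ratio at 671 and 618 nm; 0% = plate median of compound wells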
Rin1-Abl PPI inh: blocks binding of human Rin1 to Abl; P00519+Q13671; TR-FRET Rin1/Abl binding, biochemical; inhibition, % at 7.35 µM; 360,000 compounds, 0.4% hits; AID 588664; in the data active = inhibition above about 5%, passing the limit was not always enough
UHRF1 MBD2 ctr: UHRF1 methyl-DNA binding inhibition; Q96T88; UHRF1 binding to methylated oligo, TR-FRET; inhibition, % at 4.4 µM; 370,000 compounds, 0.75% hits; AID 687016; in the data active = inhibition above about 21%;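 also: UHRF1 SRA domain binding a hemimethylated CpG hairpin DNA probe; 0% = median of test compound wells and 100% = reference inhibitor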
MBD2 DNA inh: MBD2-methylated oligo binding inhibition; inhibition, % at 4.4 µM; 370,000 compounds, 0.31% hits; AID 686964; TR-FRET, MBD2 binding to methylated oligonucleotide; in the data active = inhibition above about 13%
TDP2 absorb: blocks human TDP2 phosphodiesterase activity; recombinant TDP2, T5PNP hydrolysis, p-nitrophenol absorbance 415 nm; inhibition, % at 12.8 µM; 370,000 compounds, 0.34% hits;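 active = inhibition above the mean of all tested compounds plus 3 SD, set per campaign, cut at about 25% in these data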;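 also: 0% = DMSO with enzyme and 100% = buffer with substrate but no TDP2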
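Assay system: recombinant human TDP2 / Reagent: T5PNP substrate at 5 mM, a TopII-DNA adduct mimic / Measured by: epi absorbance from released p-nitrophenol / Evaluation: % inhibition relative to enzyme-containing and enzyme-free wells / Control set: enzyme-free and DMSO wells / Replicates: each compound tested once, singlicate / Schedule: enzyme reaction with compound for 2 h at 37 °C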
An asterisk follows results filed as active; nt = no result shown.

SMILES	LEDGF integ inh	Rin1-Abl PPI inh	UHRF1 MBD2 ctr	MBD2 DNA inh	TDP2 absorb
COc1ccccc1CCc1nnc(CCC(=O)NCCOc2cccnc2)o1	3	3	25*	4	9
N#Cc1ccc(Cn2ccc3ccc(-c4ccc5ccn(C(=O)C6CC6)c5c4)cc32)cc1	-3	nt	-1	1	6
CCCOc1ccc(C(=O)N/N=C/c2ccc(-c3ccc(S(=O)(=O)Nc4ncccn4)cc3)o2)cc1	2	0	70*	0	-4
CC(=O)c1cc(-c2ccccc2)n(CC(=O)NCc2ccc(Cl)cc2)c1C	-1	nt	-3	2	6
CCN(CC)S(=O)(=O)c1ccc(Cl)c(C(=O)Nc2cc(C)nn2-c2ccccc2)c1	3	-1	65*	0	0
CCOC(=O)C1(C)C=C(Nc2ccc(OC)cc2)C(=O)N1c1ccc(OC)cc1 (configuration not stated)	5	-2	-4	-6	0
COc1ccc(S[C@]2(C(=O)NCCc3ccccc3)CC(=O)N[C@@H]2c2ccc(OC)cc2)cc1	10	nt	4	-5	2
Cc1nn(C)c(Cl)c1NC(=O)OCc1ccc(Cl)cc1Cl	5	-1	53*	1	-19
CCNC(=O)c1ccc(CSc2ccc(Cl)cc2)cc1	0	4	-1	-2	-8
O=C1Nc2ccccc2C1Cc1ccccc1 (configuration not stated)	-1	-2	0	-6	8
COc1ccc(CCNC(=O)CN(c2cccc([N+](=O)[O-])c2)S(C)(=O)=O)cc1	1	-2	38*	-2	2
Cc1ccc(NC(=O)/C(=C\c2cccnc2)NC(=O)c2ccccc2)cc1	-2	1	21*	7	5
C#CCN(C(=O)CC1C(=O)NCCN1C/C=C/c1ccccc1)C1CCCCC1 (configuration not stated)	-4	-2	44*	0	-5
Cc1cc(Br)ccc1NC(=O)C1CSC2(C)CCC(=O)N12 (configuration not stated)	-1	-2	35*	0	-13
O=S(=O)(c1ccccc1)N1CCC2(CC1)OCCO2	1	1	-1	-2	9
O=c1c2c(n3nnnc3n1Cc1ccc(Cl)cc1)-c1ccccc1CC21CCCC1	-1	nt	-2	0	-5
CC(NC(=O)C1CCN(CCOc2ccc(Cl)cc2)CC1)c1cccc2ccccc12 (configuration not stated)	-4	-1	25*	0	-3
COC(=O)C1C(O)=C(C=Nc2ccccc2)C(=O)CC1(C)C (configuration not stated)	1	-1	-2	1	2
C=CCOC(=O)N1CCN(C(=O)c2ccc3nc(C)n(C4CCCC4)c3c2)CC1	4	nt	2	-3	-5
Cn1nc(-c2ccccc2)cc1NC(=O)Nc1ccccc1F	3	0	68*	-2	-4
CCCCCNC(=O)C(c1ccc(C(F)(F)F)cc1)n1c(=O)c(-c2ccco2)nc2ccccc21 (configuration not stated)	10	nt	21*	8	15
Cc1nn(CC(=O)NCCCc2ccccc2)c(=O)c2cccn12	nt	0	nt	nt	nt
Cc1oc(-c2ccc(Cl)cc2)cc1-c1nn2c(-c3ccoc3C)nnc2s1	29*	5	23*	7	18
O=C(Nc1ccccc1N1CCOCC1)c1ccc(F)c(S(=O)(=O)N2CCOCC2)c1	2	2	-2	-3	-2
COC/C=C/C1=CC2=CC(=O)C(C)(OC(=O)C3CCCC3)C(=O)C2=CO1 (configuration not stated)	64*	3	29*	5	0
SMILES	LEDGF integ inh	Rin1-Abl PPI inh	UHRF1 MBD2 ctr	MBD2 DNA inh	TDP2 absorb
O=c1c2cnn(-c3ccccc3)c2ncn1CCc1ccccc1	1	-3	47*	2	11
COc1ccc(N(C(=O)CS(=O)CC(=O)Nc2ccc(F)cc2)C(C(=O)NC2CCCCC2)c2cccs2)cc1 (configuration not stated)	15*	5	-2	0	5
O=C(NCc1cccnc1)c1ccc(Cl)c(Cl)c1	-1	2	37*	5	13
COc1ccc(C2SCC(=O)N2c2ccc(OC)cc2)cc1 (configuration not stated)	0	0	0	2	-8
CCOc1ccccc1NC(=O)C1C2CCC3C(CCC21)C3(Cl)Cl (configuration not stated)	4	1	26*	8	-10
C=CCN1[C@@H](C)[C@H](c2ccccc2)Oc2cccc(N3CCCC(C)C3)c2S1(=O)=O (some centres not stated)	-1	nt	23*	7	-4
COC(=O)C1CCCN(C(=O)C2CCN(S(=O)(=O)c3cccc4cccnc34)CC2)C1 (configuration not stated)	-3	nt	-1	-3	-1
O=C1N/C(=C/c2cccn2-c2ccc(F)cc2)C(=O)N1Cc1ccccc1	3	1	-7	-2	3
O=C(O)CC1c2ccccc2CCN1S(=O)(=O)c1cccs1 (configuration not stated)	-4	2	24*	8	-16
Clc1ccc([C@H]2OC[C@@]3(CNCc4ccccc4)CS[C@H](c4ccc(Cl)cc4)N23)cc1	-2	nt	1	-3	-5
O=C(Nc1cccc(Cl)c1)OCCN1CCCC12CCC(c1ccccc1)CC2 (configuration not stated)	-1	nt	-1	-4	2
Cn1c(=O)c2c(ncn2CC(=O)O)n(C)c1=O	-1	-1	0	-6	-17
CN1C(=O)c2cc(NC(=O)C3CC3)ccc2OC[C@H]2O[C@@H](CC(=O)NC3CCC3)CC[C@@H]21	6	nt	5	13	-5
O=C(Nc1ccc(-c2nc3ccccc3c(=O)o2)cc1)c1ccco1	-1	-3	21*	7	1
Cc1ccc(NN2C(=O)C=C(c3ccccc3)C2=O)cc1	3	5	21*	2	2
CCOc1ccc(N(CC(=O)NC2CCC(C)CC2)S(=O)(=O)c2c(C)noc2C)cc1 (configuration not stated)	2	3	17	-2	-4
CN(C)CCNC(=O)/C(=N\O)c1ccccn1	4	-1	27*	9	-1
